In ChEMBL document CHEMBL1122088, “Synthesis of analogues of the carboxyl protease inhibitor pepstatin. Effect of structure in subsite P3 on inhibition of pepsin” (J Med Chem, 1982):
Activity calls are given as the source filed them. The calls are words filed in the database; no cut-off is given here. Square brackets hold non-standard residues; d marks the D form. Peptide text beside a SMILES is read from it. * marks the point of attachment. Sta = CC(C)C[C@H](N)[C@@H](O)CC(=O)O; Isovaleryl = CC(C)CC(=O)*; NHIsopentyl = CC(C)CCN*

How the values were obtained:
Pepsin A = Pepsin A (Sus scrofa, UniProt P00791); assay: The compound was tested for inhibition of carboxyl protease (pepsin) inhibition
Outline: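 Porcine pepsin was assayed spectrophotometrically with the heptapeptide substrate Phe-Gly-His-Phe(NO2)-Phe-Ala-Phe-OMe (Km 4.0×10^-5 M). Fractional velocity (Vi/V0) was plotted against inhibitor concentration to obtain IC50. IC50 was converted to Ki with Cha's equation, Ki = (IC50 − Et/2)(1 + S/Km)^-1, using total enzyme and substrate concentrations. Time-dependent inhibitors were preincubated with enzyme for 10 min, and steady-state velocities were used.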

Pepsin A (Sus scrofa) [1] = biological target: Pepsin A (Sus scrofa) (UniProt P00791); assay: The compound was tested for time dependent inhibition against carboxyl protease (pepsin); Yes
Pepsin A (Sus scrofa) [2] = biological target: Pepsin A (Sus scrofa) (UniProt P00791); assay: The compound was tested for time dependent inhibition against carboxyl protease (pepsin); No inhibition

Pepsin A (Sus scrofa), sequence (P00791 60-385 limits assumed): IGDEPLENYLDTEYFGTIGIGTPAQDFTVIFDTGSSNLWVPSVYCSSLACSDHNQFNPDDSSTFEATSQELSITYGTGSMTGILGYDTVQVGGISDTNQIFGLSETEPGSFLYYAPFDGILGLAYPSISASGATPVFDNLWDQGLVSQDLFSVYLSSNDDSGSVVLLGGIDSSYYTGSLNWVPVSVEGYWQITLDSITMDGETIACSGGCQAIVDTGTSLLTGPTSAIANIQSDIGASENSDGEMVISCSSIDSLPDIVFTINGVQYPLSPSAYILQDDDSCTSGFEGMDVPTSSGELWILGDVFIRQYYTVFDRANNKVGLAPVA
Pepsin A, sequence (P00791 whole entry): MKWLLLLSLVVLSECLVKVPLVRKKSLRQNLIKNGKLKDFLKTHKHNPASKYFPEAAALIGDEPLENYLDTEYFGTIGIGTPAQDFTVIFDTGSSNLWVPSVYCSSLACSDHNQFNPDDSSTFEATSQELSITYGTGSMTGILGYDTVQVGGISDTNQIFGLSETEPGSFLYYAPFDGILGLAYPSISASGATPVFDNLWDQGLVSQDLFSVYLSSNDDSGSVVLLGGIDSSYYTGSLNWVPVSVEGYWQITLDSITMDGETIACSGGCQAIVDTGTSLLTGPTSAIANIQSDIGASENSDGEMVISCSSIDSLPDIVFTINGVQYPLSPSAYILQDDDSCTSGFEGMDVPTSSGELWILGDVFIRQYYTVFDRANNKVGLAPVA

| Structure (SMILES) | Ki (Pepsin A) [nM] | TDI (Pepsin A (Sus scrofa) [1]) | TDI (Pepsin A (Sus scrofa) [2]) |
| --- | --- | --- | --- |
| CC(C)CCNC(=O)[C@H](C)NC(=O)C[C@H](O)[C@H](CC(C)C)NC(=O)[C@@H](NC(=O)[C@@H](NC(=O)OC(C)(C)C)C(C)C)C(C)C | ~6 | Active | – |
| CC(C)CCNC(=O)[C@H](C)NC(=O)C[C@H](O)[C@H](CC(C)C)NC(=O)[C@@H](NC(=O)OC(C)C)C(C)C | 8.6 | – | inactive |
| CC(C)CCNC(=O)[C@H](C)NC(=O)C[C@H](O)[C@H](CC(C)C)NC(=O)[C@@H](NC(=O)[C@H](NC(=O)OC(C)(C)C)C(C)C)C(C)C | 11 | Active | – |
| CC(C)CCNC(=O)[C@H](C)NC(=O)C[C@H](O)[C@H](CC(C)C)NC(=O)[C@@H](NC(=O)CC(C)C)C(C)C | 2.9 | Active | – |
| CCC(C)C(=O)N[C@H](C(=O)N[C@@H](CC(C)C)[C@@H](O)CC(=O)N[C@@H](C)C(=O)NCCC(C)C)C(C)C (stereo not given in full) | 0.31 | Active | – |
| CC(C)CCNC(=O)[C@H](C)NC(=O)C[C@H](O)[C@H](CC(C)C)NC(=O)[C@@H](NC(=O)CC(C)(C)C)C(C)C | 7.5 | – | inactive |
| CC(C)CCNC(=O)[C@H](C)NC(=O)C[C@H](O)[C@H](CC(C)C)NC(=O)[C@@H](NC(=O)[C@@H](NC(=O)CC(C)C)C(C)C)C(C)C (Isovaleryl-VV[Sta]A-NHIsopentyl) | ~0.1 | Active | – |
| CCC(CC)C(=O)N[C@H](C(=O)N[C@@H](CC(C)C)[C@@H](O)CC(=O)N[C@@H](C)C(=O)NCCC(C)C)C(C)C | 0.18 | Active | – |
| CC(C)CCNC(=O)[C@H](C)NC(=O)C[C@H](O)[C@H](CC(C)C)NC(=O)[C@@H](NC(=O)C(C)C)C(C)C | 1.6 | Active | – |
| CC(C)CCNC(=O)[C@H](C)NC(=O)C[C@H](O)[C@H](CC(C)C)NC(=O)[C@@H](NC(=O)OC(C)(C)C)C(C)C | 170 | – | inactive |
